Compounds with a hit are over-represented: about 3.5% of the library has one in this group of screens.
MrgX1 agonist: agonists of human MrgX1 receptor, primary screen, HEK293 cells, Fluo-4 calcium flux; Fluo-4 calcium fluorescence, agonist mode; hits give high values; B-score at 10 µM; actives 0.44% (n = 310,000);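 active = calcium response B-score plate-corrected fluorescence ratio at least 3 library SD, with starting fluorescence B-score inside 5 SD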
Target sequence (Q96LB2 whole entry, looked up): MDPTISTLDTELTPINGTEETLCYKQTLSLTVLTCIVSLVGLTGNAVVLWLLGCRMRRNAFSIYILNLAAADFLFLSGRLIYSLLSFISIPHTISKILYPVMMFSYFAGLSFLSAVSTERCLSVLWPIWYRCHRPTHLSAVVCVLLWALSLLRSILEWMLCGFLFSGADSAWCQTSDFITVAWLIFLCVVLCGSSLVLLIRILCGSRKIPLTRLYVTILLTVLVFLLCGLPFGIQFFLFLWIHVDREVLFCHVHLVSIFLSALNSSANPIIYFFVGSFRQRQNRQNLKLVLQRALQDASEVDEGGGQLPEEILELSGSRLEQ
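Test system: HEK293 cells stably expressing human MrgX1 receptor; amount: 15,000 cells per well; doses: compound delivered in addition one of three; times: overnight plating before 1 h dye loading; detection: Fluo-4 NW calcium-flux fluorescence, kinetic read; read-out basis: B-scored fluorescence response ratio; controls: positive and negative controls per plate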
RGS4 inh: RGS4 inhibitors, primary screen, cell-based, HEK293 M3R inducible RGS4, calcium flux | AID 463165, 2010 | Fluo-4 calcium flux; hits give high values; triggered by carbachol at its EC20 | actives 0.45% (n = 310,000) | Regulator of G-protein signaling 4 (Homo sapiens), P49798 | B-score at 10 µM;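 active = B-score, a plate-corrected calcium signal, over three deviations above library mean, with baseline fluorescence within five deviations of library mean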;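 note: RGS4 expression induced by doxycycline in cells with stable M3 receptor; B-score is computed from the integrated fluorescence ratio over baseline after carbachol; higher B-score means a larger calcium signal and so more RGS4 inhibition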
Target sequence (P49798 whole entry, looked up): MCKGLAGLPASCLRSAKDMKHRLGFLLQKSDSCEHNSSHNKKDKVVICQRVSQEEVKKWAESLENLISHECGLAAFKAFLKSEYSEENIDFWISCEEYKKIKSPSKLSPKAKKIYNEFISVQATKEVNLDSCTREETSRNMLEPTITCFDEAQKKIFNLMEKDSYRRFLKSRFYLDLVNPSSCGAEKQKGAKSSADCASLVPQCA
MrgX1 allo act: positive allosteric modulators of MrgX1, primary screen, HEK293 cells, Fluo-4 calcium flux | Mas-related G-protein coupled receptor member X1 (Homo sapiens), Q96LB2 | FDSS; hits give high values | B-score at 10 µM | actives 0.63% (n = 310,000);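 active = plate-corrected calcium response at least 3 library SD above typical, normal starting fluorescence, not activating the receptor alone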;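 note: compound read alongside a low EC10 to EC30 dose of BAM8-22 agonist; peak minus trough fluorescence over baseline measured at the second addition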
MrgX1 antag: antagonists of human MrgX1 receptor, primary screen, HEK293 cells, Fluo-4 calcium flux | Mas-related G-protein coupled receptor member X1 (Homo sapiens), Q96LB2 | actives 1.3% (n = 310,000) | BAM8-22 antagonism; hits give low values | B-score at 10 µM;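 active = calcium-response B-score plate-corrected more than 3 library SD below zero, starting fluorescence within 5 deviations, no agonist response on first addition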;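 note: peak minus trough fluorescence over baseline after final BAM8-22 challenge near maximal dose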
RGS4 act: RGS4 potentiators or activators, primary screen, cell-based, HEK293 M3R inducible RGS4, calcium flux. carbachol calcium flux Fluo4; hits give low values. B-score at 10 µM. actives 0.92% (n = 310,000);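 active = B-score of the integrated calcium signal more than 4 SD below the library mean, with starting fluorescence not abnormally high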;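 note: negative B-score means reduced calcium response which marks RGS4 activation or potentiation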
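Material: Inducible-RGS4 HEK293 cells carrying M3 receptor; also added: carbachol at ECmax as muscarinic agonist stimulus; incubation: compound preincubation 20 min at room temperature before agonist; signal: Fluo4-AM (2 µM) calcium-flux fluorescence, kinetic read; measure: integrated calcium ratio converted to B score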
RGS4 activ val: reduced carbachol calcium response, RGS4-induced M3R cells, confirmation, RGS4 activator project, cell-based, HEK293 M3R/RGS4 inducible, calcium flux, duplicate; shares compounds with RGS4 act; carbachol calcium flux Fluo4; inhibition, % at 10 µM; actives 89% (n = 1,100); AID 602282, 2012;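 active = inhibition above 3 SD of the buffer control wells, cut at about 41% in these data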;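 note: signal is the integrated peak-minus-minimum Fluo4 fluorescence over baseline ratio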
RGS4 act ctr: activity in cells without induced RGS4 expression; shares compounds with RGS4 act; HEK293 M3R non-induced RGS4, Fluo4 calcium flux; after carbachol challenge at its EC90; inhibition, % at 10 µM; actives 82% (n = 1,100); AID 602283;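 active = inhibition exceeding 3 SD of buffer-only control wells, cut at about 26% in these data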;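 note: percent drop in integrated peak-minus-baseline over baseline Fluo4 ratio after carbachol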
Numbers without * were called inactive; i = inactive; . = not tested or not shown.

SMILES	MrgX1 agonist	RGS4 inh	MrgX1 allo act	MrgX1 antag	RGS4 act	RGS4 activ val	RGS4 act ctr
S=C(NCc1cccnc1)Nc1ccc(Oc2ccccc2)cc1	i	i	i	i	i	.	.
CN1CCN(C(=O)C2CCN(c3ncc(C(F)(F)F)cc3Cl)CC2)CC1	i	i	i	i	-12*	86*	41*
COc1cc(S(=O)(=O)N2CCN(C(=O)c3ccccc3)CC2)c(OC)cc1Br	i	i	i	i	i	.	.
CNC(=S)N/N=C1\C(=O)c2cccc3cccc1c23	i	i	i	i	-7.8*	0	0
CCN(CC)c1ccc(N=C2C(=O)Nc3ccccc32)cc1	i	i	i	i	-11*	84*	39*
Cc1ccc(N(C(=O)CNC(=O)c2ccco2)C(C(=O)NC2CCCCC2)c2ccncc2)c(C)c1 (configuration not stated)	i	i	i	i	i	.	.
CN(C)c1ccc(/C=C(\C#N)C(=O)c2ccccc2)cc1	i	i	i	-6.3*	i	.	.
CC(=O)Nc1ccc(OCCCNC(=O)c2c(-c3ccccc3)noc2C)cc1	i	i	i	i	-8.6*	0	0
COc1ccc(S(=O)(=O)N2CCC(N3CCN(Cc4ccccc4)CC3)CC2)cc1	i	i	i	i	-8*	86*	50*
CCN(C(=O)c1cc(Cl)ccc1Cl)C1CCS(=O)(=O)C1 (configuration not stated)	i	i	i	i	i	.	.
COc1ccc2c(c1)C=Cc1ccccc1O2	i	i	i	i	i	.	.
N#Cc1ccccc1Sc1ccccc1C(=O)NCC(c1ccco1)N1CCCC1 (configuration not stated)	i	i	i	i	-7.9*	65*	29*
CCn1ccnc1CNC(=O)c1ccc2oc(C(C)C)nc2c1	i	i	i	i	-8.2*	82*	47*
O=S(=O)(/N=C(/Nc1ccc(F)cc1F)c1ccccc1)c1ccccc1	i	i	i	i	i	.	.
O=C(CNc1cccc(S(=O)(=O)N2CCOCC2)c1)Nc1cccc(Br)c1	i	i	i	i	i	.	.
CCOC(=O)C1CCCN(C(=O)c2cn(-c3ccccc3)nc2-c2cccnc2)C1 (configuration not stated)	i	i	i	i	i	.	.
CN(C)CCCNC(=O)N1c2ccccc2Sc2ccccc21	i	i	i	i	-11*	92*	91*
O=C(COc1cc2oc(=O)c3c(c2cc1Cl)CCC3)NCCN1CCOCC1	i	i	i	i	i	.	.
O=C1COc2ccc(S(=O)(=O)N3CCC(C(=O)NCc4ccc(F)cc4)CC3)cc2N1	i	i	i	i	i	.	.
COc1ccccc1NC(=O)Nc1nc(CC(=O)N2CCN(c3ccc(F)cc3)CC2)cs1	i	i	i	i	-8.2*	56*	0
OC(C#CCN1CCCC1)(c1ccccc1)c1cccc(F)c1 (configuration not stated)	i	i	i	i	-8.4*	92*	96*
Cc1noc(C)c1S(=O)(=O)N(CC(=O)NCc1ccc2c(c1)OCO2)c1ccc(C(C)C)cc1	i	i	i	i	-8.3*	0	0
OCCCNc1cc(-c2ccccc2)nc2cc(-c3ccc(F)cc3)nn12	i	i	i	i	-8.8*	68*	42*
CC(=O)Nc1ccc(S(=O)(=O)Nc2nc3ccccc3nc2Nc2cccc(O)c2)cc1	i	i	i	i	i	.	.
Nn1c(Cc2cccc3ccccc23)nnc1SCc1c(F)cccc1Cl	i	i	i	i	i	.	.
SMILES	MrgX1 agonist	RGS4 inh	MrgX1 allo act	MrgX1 antag	RGS4 act	RGS4 activ val	RGS4 act ctr
NN1C(=O)/C(=C2/Sc3ccccc3N2CCCS(=O)(=O)O)SC1=S	i	i	i	i	i	.	.
CCCN1CCN(C(=O)CCc2nnc3ccc(N4CCN(c5cccc(OC)c5)CC4)nn23)CC1	i	i	i	i	i	.	.
COc1ccccc1OCC(=O)Nc1cc(Cl)ccc1Oc1ccccc1	i	i	i	i	-9.1*	0	0
Cc1ccc(S(=O)(=O)NC2c3cccc4cccc(c34)C2Sc2n[nH]c(N)n2)cc1 (configuration not stated)	i	i	i	i	i	.	.
CC1CC(C)(C)N(C(=O)CSc2ccc(-c3ccc(F)cc3)nn2)c2ccccc21 (configuration not stated)	i	i	i	i	-13*	94*	72*
CCOCc1c(C(=O)NC2=Nc3ccccc3NC(CC)=C2C(=O)OCC)oc2ccccc12	i	i	i	i	-8.9*	76*	84*
O=C1C(NS(=O)(=O)c2cccs2)=C(N2CCN(Cc3ccccc3)CC2)C(=O)c2ccccc21	i	i	i	i	-8.1*	63*	0
CCOC(=O)C1CCCN(C(=O)c2cc(CN3C(=O)c4ccccc4C3=O)ccc2OC)C1 (configuration not stated)	i	i	i	i	i	.	.
O=C(Nc1ccc2c(c1)CN(Cc1ccc(CO)o1)CC2)c1ccc(C(F)(F)F)cc1	i	i	i	i	i	.	.
CCN1CCN(Cc2cccc(Oc3ccccc3)c2)CC1	i	i	i	i	-8*	62*	84*
COc1ccc(N2C(=O)CC(N(CCc3ccccc3)C(=O)c3ccccc3)C2=O)cc1 (configuration not stated)	i	i	i	i	-11*	0	0
CC1CCCCC12NC(=O)N(CC(=O)OCC(=O)c1ccc(OC(F)F)cc1OC(F)F)C2=O (configuration not stated)	i	i	i	i	i	.	.
COCCn1cnc2c1c(=O)n(CC(=O)NCC(F)(F)F)c(=O)n2Cc1ccccc1	i	i	i	i	i	.	.
CC(=O)c1ccc(-n2c(CCC(=O)O)ccc2-c2cccs2)cc1	i	i	i	i	i	.	.
Cc1ccccc1OC1CCN(C(=O)C2CCC(=O)N(C3CCCC3)C2)CC1 (configuration not stated)	i	i	i	i	i	.	.
